Experimental data collected from several papers.
Compare with care: the assays were run in different laboratories.
Target: Mitogen-activated protein kinase 10 (MAPK10, Homo sapiens, UniProt P53779)

SMILES	test	conditions	measurement	result
C[C@@]1(Cc2ccc(C#N)cc2)C(=O)N(c2cc(Cl)cc(Cl)c2)c2ncc(C(=O)NC3(c4nc(C5CCC5)no4)CC3)n21	cell-free assay, competition with immobilised ligand	1 µM	remaining binding	100%
CC(C)(O)[C@H]1CC[C@H](Nc2ccc3ncc(-c4cccc(C(F)(F)F)c4)n3n2)CC1	enzyme activity, inhibitor	1 µM	remaining activity	107%
CNC(=O)Nc1ccc2c(c1)CC[C@@]21OC(=O)N(CC(=O)N(Cc2ccc(F)cc2)[C@@H](C)C(F)(F)F)C1=O	cell-free assay, competition with immobilised ligand	1 µM	remaining binding	73%
Clc1ccc(Nc2nnc(Cc3ccncc3)c3ccccc23)cc1	cell-free assay	0.5 µM	remaining signal	116%
COc1cc(-c2cc(-c3ccc(N4CCNCC4)cc3)cnc2C)cc(OC)c1OC	enzyme activity, inhibitor	1 µM	inhibition	3%
CNC(=O)c1cc(Oc2ccc(NC(=O)Nc3ccc(Cl)c(C(F)(F)F)c3)cc2)ccn1	enzyme activity, inhibitor	10 µM	inhibition	66%
CCS(=O)(=O)c1cc2cc(C[C@@](O)(CC(C)(C)c3ccc(F)cc3C(N)=O)C(F)(F)F)[nH]c2cn1	cell-free assay, competition with immobilised ligand	1 µM	remaining binding	100%
CC(C)(C)c1nc(-c2cccc(NS(=O)(=O)c3c(F)cccc3F)c2F)c(-c2ccnc(N)n2)s1	enzyme activity, inhibitor, radiometric	1 µM	remaining activity	118%
CC/C(=N\NC(=O)NCc1cccc(O)c1)c1ccc(O)c(C)c1O	enzyme activity, inhibitor	0.1 µM	inhibition	-5%
Cc1ccc(C(=O)NCc2ccsc2)cc1C#Cc1cn(C(C)C)c2ncnc(N)c12	enzyme activity, inhibitor	1 µM	activity vs control	84%
Nc1ncnc2occ(-c3ccc(NC(=O)Nc4cc(C(F)(F)F)ccc4F)cc3)c12	cell-free assay, inhibitor	20 µM	remaining signal	1.3%
COc1cc(Nc2cnc(C#N)c(O[C@H](C)CN(C)C)n2)ncc1-c1cnn(C)c1	enzyme activity, inhibitor, radiometric	10 µM	remaining activity	97%
FC(F)c1nc2ccccc2n1-c1nc(N2CCOCC2)nc(N2CCOCC2)n1	enzyme activity, inhibitor	10 µM	remaining activity	88%
COc1cc2ncnc(Nc3ccc(Oc4ccccc4)c(C)c3C)c2cc1OC	enzyme activity, inhibitor	1 µM	inhibition	-1%
Cc1cc(NC(=O)c2cccc3cc(-c4cccc5[nH]nc(N)c45)ccc23)ccc1F	enzyme activity, inhibitor	0.1 µM	activity vs control	102%
O=C1NC(=O)c2cc(Nc3ccc(F)cc3)c(Nc3ccc(F)cc3)cc21	cell-free assay	0.5 µM	remaining signal	97.3%
CCC(=O)N[C@@H]1CC[C@H](C(=O)N(C)c2ccc(-c3nc4ccccc4o3)cc2)C1	cell-free assay, competition with immobilised ligand	1 µM	remaining binding	100%
Nc1ncnc2c1ncn2[C@@H]1O[C@H](COP(=O)(O)OP(=O)(O)OP(=O)(O)O)[C@@H](O)[C@H]1O	thermal stability, DSF	2 µM	ΔTm	~4.6 °C
O=C(Nc1cccnn1)N1CCC(=Cc2cccc(Oc3ccc(C(F)(F)F)cn3)c2)CC1	cell-free assay, competition with immobilised ligand	1 µM	remaining binding	100%
COc1cc(/C=C/C(=O)CC(=O)/C=C/c2ccc(O)c(OC)c2)ccc1O	enzyme activity, inhibitor	1 µM	activity vs control	109%
CS(=O)(=O)N1CCCC(NC(=O)[C@H](CCC2CCCCC2)NC(=O)c2ccc(CNc3ncnc4c3nnn4-c3ccccc3)cc2)C1 (stereo partly drawn)	cell-free assay, competition with immobilised ligand	0.1 µM	remaining binding	100%
FC(F)(F)Oc1cccc(-c2cnc3ccc(-c4ccncc4)nn23)c1	enzyme activity, inhibitor, radiometric	1 µM	activity vs control	85%
CS(=O)(=O)c1cc(C2(NC(=O)c3cncc4c3cnn4-c3ccc(F)cc3)CC2)ccn1	cell-free assay, competition with immobilised ligand	1 µM	remaining binding	100%
CN1CC(Oc2cnc(C#N)cc2-c2ccn3nc(NC(=O)C4CC4)cc3c2)C1	enzyme activity, inhibitor	1 µM	inhibition	2%
